Only some compounds are listed: those with a hit (about 3.9% of all), similar ones and a draw of the others.
HEK293 NFkB inh: lowers PMA/ionomycin-induced NF-kB signal in HEK293 cells; HEK-293 NF-kB luciferase reporter, luminescence; inhibition, % at 3 µM; 0.21% of 62,000 active;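 active = inhibition above the mean of all tested compounds plus 3 SD, cut at about 40% in these data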;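 also: 0% = stimulated DMSO wells and 100% = 10 µM reference inhibitor 5653914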
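System: NF-kB luciferase reporter HEK-293 cells | Replication: Single test | Control set: DMSO vs reference inhibitor | Evaluation: % inhibition | Schedule: 1 h pretreatment, 16 h stimulation, 37 °C | Probe or stimulus: PMA with ionomycin | Compound dosing: One dose, 3 µM | Detection: Luciferase luminescence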
SF1 activator: activators of human nuclear receptor SF-1; activation, % at 10 µM; Q13285; 1.9% of 65,000 active; CHO-K1 Gal4-SF-1 LBD luciferase reporter; % increase over DMSO SF-1-specific signal;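 active = activation above the mean activation of all tested compounds plus 3 SD, cut at about 50% in these data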
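Assay system: CHO-K1 cells co-transfected with Gal4 DBD–human SF-1 LBD, 5xGal4 luciferase reporter; doses: 10 µM only; incubation: 20 h compound exposure at 37 °C after 1 h cell settling; signal: luciferase light emission; evaluation: percent activation versus DMSO; repeats: one test per compound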
Jurkat viability: cytotoxic compounds reducing Jurkat cell viability. Jurkat E6.1 viability, ATP luminescence, 48 h. inhibition, % at 4 µM. 1.2% of 56,000 active;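 active = inhibition above the mean inhibition of all tested compounds plus 3 SD, cut at about 28% in these data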
RORa activator: RORA (human) activation | CHO-K1 Gal4-RORA LBD luciferase reporter, luminescence; percent increase over mock-subtracted basal signal | 1.5% of 65,000 active | activation, % at 10 µM;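 active = activation above the mean of all tested compounds plus 3 SD, cut at about 49% in these data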;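 also: 0% = DMSO-treated RORA cells and 100% = added signal equal to DMSO minus mock-transfected cells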
Target sequence (P35398 whole entry, looked up, the tested form may be a part): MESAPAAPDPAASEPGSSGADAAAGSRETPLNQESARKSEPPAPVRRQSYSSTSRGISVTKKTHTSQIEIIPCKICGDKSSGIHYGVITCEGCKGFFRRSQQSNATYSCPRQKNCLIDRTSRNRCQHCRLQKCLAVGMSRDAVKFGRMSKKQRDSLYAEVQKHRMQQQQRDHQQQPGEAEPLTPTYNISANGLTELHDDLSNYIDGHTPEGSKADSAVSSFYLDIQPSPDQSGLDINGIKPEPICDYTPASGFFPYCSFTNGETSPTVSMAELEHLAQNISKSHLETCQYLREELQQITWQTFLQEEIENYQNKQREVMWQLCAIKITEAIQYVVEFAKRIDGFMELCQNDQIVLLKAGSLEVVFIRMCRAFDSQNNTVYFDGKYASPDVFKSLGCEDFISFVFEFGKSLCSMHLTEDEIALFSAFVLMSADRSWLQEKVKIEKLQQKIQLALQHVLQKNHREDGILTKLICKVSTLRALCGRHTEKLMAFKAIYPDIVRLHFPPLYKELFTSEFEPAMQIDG
Numbers without * were called inactive.

For COc1ccc(C(O)P(=O)(O)CCc2ccccc2)cc1 (stereo unspecified) the results were HEK293 NFkB inh 5, SF1 activator -8, Jurkat viability 3 and RORa activator 52*.
Cn1c(SCc2ccc(C#N)cc2Cl)nc2ccccc21 was read as HEK293 NFkB inh -37, SF1 activator 37, Jurkat viability 3 and RORa activator 82*.
`CCOC(=O)c1[nH]c2ccc(OC)cc2c1NC(=O)OC` gave HEK293 NFkB inh -2, SF1 activator -20, Jurkat viability 6 and RORa activator -1.
`COC(=O)CSc1nnc(CNc2ccc(OC)cc2)n1C` gave HEK293 NFkB inh 14, SF1 activator -12, Jurkat viability 2 and RORa activator -4.
COc1ccc(C(=O)C(CN2CCOCC2)c2ccccc2)cc1F (stereo unspecified) was read as HEK293 NFkB inh 31, SF1 activator -11, Jurkat viability 96* and RORa activator -14.
For Cc1cc2nc(C3CCN(CC4COc5ccccc5O4)CC3)[nH]c2cc1C (stereo unspecified) the results were HEK293 NFkB inh 9, SF1 activator -2, Jurkat viability 2 and RORa activator -18.
Screening CC(=O)N(CC(C)(C)CC=C(C)C)c1ccccc1 returned HEK293 NFkB inh 6, SF1 activator 6, Jurkat viability -4 and RORa activator 15.
Screening Cc1nn(-c2ccccc2)c(C)c1NS(=O)(=O)c1ccccc1 returned HEK293 NFkB inh 8, SF1 activator 0, Jurkat viability 6 and RORa activator 11.
For CC1(C)NC(=O)NC2(C)NC(=O)NC(C)(C)C12 (stereo unspecified) the results were HEK293 NFkB inh 26, SF1 activator 15, Jurkat viability -5 and RORa activator 12.
For COc1ccc(OC)c(NC(=O)C2CC(C)=C(C)CC2C(=O)O)c1 (stereo unspecified) the results were HEK293 NFkB inh 14, SF1 activator 12, Jurkat viability -5 and RORa activator 11.
Screening CN1c2ccccc2C(C)(C)C12C=Cc1cc(O)ccc1O2 (stereo unspecified) returned HEK293 NFkB inh 18, SF1 activator -9, Jurkat viability 54* and RORa activator -22.
`CCN(CC)S(=O)(=O)c1ccc2oc(SCC3CN=C(c4ccc(OC)cc4)S3)nc2c1` (stereo unspecified) gave HEK293 NFkB inh 11, SF1 activator -40, Jurkat viability 2 and RORa activator -9.
Screening CN(C(=O)c1cccnc1)c1nnc(-c2ccccn2)s1 returned HEK293 NFkB inh -3, SF1 activator 70*, Jurkat viability 1 and RORa activator 39.
Screening O=C(Nc1ccc2oc(-c3ccccc3)nc2c1)c1cccnc1 returned HEK293 NFkB inh -13, SF1 activator 71*, Jurkat viability -3 and RORa activator 71*.
O=c1nc(-c2ccccc2)n(-c2ccccc2)c2ncccc12 was read as HEK293 NFkB inh 13, SF1 activator 6, Jurkat viability -1 and RORa activator 2.
For Cn1c(C(=O)NCc2ccccn2)cc2c(=O)n3ccccc3nc21 the results were HEK293 NFkB inh -19, SF1 activator 61*, Jurkat viability 3 and RORa activator 53*.
Cc1ccc(C(=O)NCCn2cc(SCC(=O)Nc3cc(C)on3)c3ccccc32)cc1 was read as HEK293 NFkB inh 47*, SF1 activator -33, Jurkat viability 7 and RORa activator 0.
COC(=O)c1ccc(C)c(NS(=O)(=O)c2ccc3c(c2)OCCO3)c1 was read as HEK293 NFkB inh 33, SF1 activator 16, Jurkat viability 92* and RORa activator 40.
`O=C(Nc1ccc(-c2cn3ccsc3n2)cc1)c1ccc(F)c(S(=O)(=O)N2CCOCC2)c1` gave HEK293 NFkB inh -5, SF1 activator 57*, Jurkat viability 18 and RORa activator 42.
Screening CN(C)/C=C1\N=C(c2ccc3c(c2)OCO3)OC1=O returned HEK293 NFkB inh -7, SF1 activator 28 and RORa activator 18.
CC(C)OC(=O)c1nnn(-c2nonc2N)c1CN1CCCCCC1 was read as HEK293 NFkB inh 9, SF1 activator -9, Jurkat viability 12 and RORa activator 1.
For O=C(COC(=O)c1ccc(S(=O)(=O)N2CCCC2)cc1)NCc1ccccc1 the results were HEK293 NFkB inh 10, SF1 activator 3, Jurkat viability -3 and RORa activator -6.
Screening O=C(Nc1cccc(C(F)(F)F)c1)c1cccnc1 returned HEK293 NFkB inh -5, SF1 activator 10, Jurkat viability 5 and RORa activator 17.
Screening CC(C)(C)c1cc(NC(=O)C2CCCO2)no1 (stereo unspecified) returned HEK293 NFkB inh 10, SF1 activator 70*, Jurkat viability -5 and RORa activator 8.

Source: PubChem BioAssay
